The list is not random: actives were taken first. Their share in the collection is about 3.9%.
GAA850 FXN act: increases GAA850 frataxin promoter reporter activity. HEK293 lucGAA850 FXN promoter luciferase reporter, 24 h; percent of 10 µM SAHA response. activation, % at 6 µM. actives 0.56% (n = 360,000);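 active = activation above the average of all compounds screened plus 3 SD, cutoff fixed separately per campaign, cut at about 7.5% in these data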;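 note: 0% = DMSO wells and 100% = 10 µM SAHA wells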
AHR act: activators of human aryl hydrocarbon receptor; P35869; AHR-responsive luciferase reporter cells, luminescence; activation, % at 5 µM; actives 2.5% (n = 320,000); AID 2796; in the data active = activation above about 47%;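 note: 0% = vehicle wells and 100% = reference agonist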
SR-BI uptake up: enhances SR-BI lipid uptake from DiI-HDL. CHO ldlA[mSR-BI] cells, DiI-HDL uptake fluorescence, 3 h; 100 = double the neutral-control signal. activation, % at 12.5 µM. actives 0.096% (n = 320,000). AID 504775;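 active = mean replicate activation of at least 60% and every replicate at or above 60%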;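 note: 0% = median plate neutral-control signal and 100% = twice that signal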
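System: LDL receptor-deficient CHO ldlA cells overexpressing murine SR-BI | Timing: 3 h uptake period with compound, 37 °C | Medium: HEPES-buffered (25 mM, pH 7.4) F12 plus 0.5% BSA | Dosing: Single-point compound dose | Signal: Bottom-read fluorescence, 550/595 nm | Read-out: Retained DiI signal reflecting DiI-HDL uptake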
SR-BI DiI inh: mouse SR-BI HDL lipid transfer inhibition; Q61009; ldlA[mSR-BI] CHO cells, DiI-HDL uptake fluorescence, 3 h; inhibition, % at 12.5 µM; actives 0.96% (n = 320,000); AID 488896;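 active = mean replicate inhibition of at least 70% and a set share of replicates each scoring 70 or more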;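 note: 0% = median of neutral control wells and 100% = median of positive control wells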
HIF act: HIF pathway transcriptional activation. activation, % at 7.5 µM (by protocol). AID 1910. actives 0.32% (n = 300,000). U2OS HRE-luciferase reporter, luminescence; normalized: DMSO 0%, desferrioxamine 100%;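 active = mean activation of at least 10% of the iron chelator positive control signal, with at least half of replicates also reaching 10%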
ABCB6 inh 2: blocks the human ABCB6 transporter; K562-ABCB6 porphyrin accumulation, flow cytometry, 1 h; hits give low values; fluorescence ratio to DMSO, % at 10 µM; actives 0.19% (n = 360,000);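 active = fluorescence ratio to DMSO below 75%, the collection mean minus 3 SD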;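 note: signal is porphyrin accumulated inside mitochondria; 100% equals median channel fluorescence of DMSO control wells; lower ratio means ABCB6 inhibition with less porphyrin fluorescence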
AHR act confirm: human AHR activation, confirmation | shares compounds with AHR act | actives 87% (n = 2,300) | activation, % at 9 µM | human cells, AHR-responsive luciferase reporter, luminescence; in the data active = activation above about 49%;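 note: HepG2 hepatoma cells carrying a DRE-driven firefly luciferase reporter; 0% = vehicle wells and 100% = reference agonist wells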
PXR act counter: counter-screen for AHR activators: human PXR activators. shares compounds with AHR act. cell-based PXR reporter, luciferase luminescence. activation, % at 11.6 µM. actives 88% (n = 2,300); in the data active = activation above about 11%;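 note: human hepatoma DPX-2 cells expressing full-length human PXR; 0% = DMSO and 100% = reference agonist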
Target sequence (O75469 whole entry, looked up): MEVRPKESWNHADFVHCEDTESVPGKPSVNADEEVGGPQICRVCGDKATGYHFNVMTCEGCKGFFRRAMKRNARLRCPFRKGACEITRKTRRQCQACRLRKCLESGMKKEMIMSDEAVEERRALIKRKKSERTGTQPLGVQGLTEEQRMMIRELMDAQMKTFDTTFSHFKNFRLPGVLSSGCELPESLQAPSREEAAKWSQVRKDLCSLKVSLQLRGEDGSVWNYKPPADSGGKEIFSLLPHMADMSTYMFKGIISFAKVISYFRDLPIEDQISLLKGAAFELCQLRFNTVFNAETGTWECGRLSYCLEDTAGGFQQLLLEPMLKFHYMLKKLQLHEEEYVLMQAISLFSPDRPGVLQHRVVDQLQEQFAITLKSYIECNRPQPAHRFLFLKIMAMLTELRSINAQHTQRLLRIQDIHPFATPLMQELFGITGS
* marks the source's active call; other numbers are inactive results; x = no result given.

SMILES | GAA850 FXN act | AHR act | SR-BI uptake up | SR-BI DiI inh | HIF act | ABCB6 inh 2 | AHR act confirm | PXR act counter
O=C(NC(=S)NCCc1ccccn1)c1ccccc1 | 0.9 | 99.9* | -1.2 | 1.2 | 2.2 | 94.0 | 62.3* | 12.2*
COc1ccc(-n2c(SCc3ccccn3)nc3c(c2=O)SCC3)cc1OC | 1.2 | 1.3 | 19.9 | -19.9 | 0.0 | 95.0 | x | x
COc1ccc(-c2nc3ccccc3s2)cc1O | -4.1 | 82.3* | -20.8 | 20.8 | -3.8 | 94.0 | 76.3* | 11.0*
Cc1ccc2nc(SCC(=O)c3ccc(Cl)s3)[nH]c2c1 | 2.0 | 86.0* | -25.4 | 25.4 | 1.6 | 104.0 | 45.4 | 45.8*
O=C(Nc1ccc(Cl)cc1)c1csc(Cc2ccccc2)n1 | 1.5 | 85.2* | 19.7 | -19.8 | 2.5 | 102.0 | 15.6 | 5.7
COc1ccccc1NC(=O)Nc1cccc(C(=O)O)c1 | 0.6 | 2.8 | 22.4 | -22.4 | -0.4 | 98.0 | x | x
COc1ccccc1N1CCN(C(=O)C2CCCN(c3ncnc4c3nc3n4CCCCC3)C2)CC1 (centres undefined) | 0.6 | 3.5 | 4.3 | -4.3 | -0.5 | 98.0 | x | x
CN(C(=O)c1ccc2c(c1)OCCO2)c1c(N)n(Cc2ccccc2)c(=O)[nH]c1=O | 0.1 | -0.2 | 16.5 | -16.5 | -0.4 | 101.0 | x | x
CCc1nc(-c2cc3ccc(C)cc3[nH]c2=O)no1 | 3.0 | 1.3 | 0.9 | -0.9 | 2.6 | 89.0 | x | x
N#Cc1ccc(C23OCCN2CCn2nc4ccccc4c23)cc1 (centres undefined) | 0.2 | 102.8* | 16.0 | -16.0 | x | 97.0 | 108.5* | 94.7*
Cn1c(=O)c([N+](=O)[O-])c(NCCc2ccccc2)c2ccccc21 | 0.9 | 81.3* | -14.5 | 14.5 | -0.3 | 99.0 | 89.4* | 48.6*
Clc1ccccc1Cn1nnc(-c2cccs2)n1 | 3.5 | 117.0* | -15.0 | 15.0 | 3.2 | 91.0 | 149.6* | 37.4*
Cc1ccc(NC(=O)c2cccc3cccnc23)cc1 | 4.7 | 120.9* | -10.2 | 10.2 | 5.4 | 100.0 | 109.6* | 30.1*
Cc1ccc(C)c(S(=O)(=O)N2CCN(C(=O)c3sccc3C)CC2)c1 | 1.1 | -1.1 | -9.2 | 9.2 | -0.2 | 97.0 | x | x
COc1ccc(-c2[nH]ncc2/C=N\NS(=O)(=O)c2ccccc2)cc1OC | 2.0 | 91.8* | 24.3 | -24.3 | -0.4 | 95.0 | 33.0 | 23.9*
C=CCOC(=O)c1[nH]c2c(c1C)C(=O)CC(c1ccco1)C2 (centres undefined) | x | 103.1* | x | x | 2.7 | x | 22.6 | 195.2*
Cc1ccc(C)c(NC(=S)c2nc3ccccc3s2)c1 | 6.5 | 82.9* | -0.4 | 0.4 | 1.3 | 100.0 | 134.8* | 14.1*
CCOC(=O)c1sc(NC(=O)Nc2ccccc2F)nc1C | -10.5 | -15.1 | -3.2 | 3.2 | -1.4 | 101.0 | x | x
Cc1c(C(=O)/C=C/c2cccs2)oc2ccc(F)cc12 | 2.0 | 81.4* | -13.7 | 13.7 | 3.6 | 97.0 | 103.4* | 75.8*
Cc1cccc2cc(C#N)c(NCCCn3ccnc3)nc12 | 3.7 | 92.2* | 4.9 | -4.9 | -0.3 | 98.0 | 67.4* | 33.3*
N#Cc1ccccc1NC(=O)COc1ccccc1C(=O)Nc1ccccc1 | 1.2 | 93.3* | -17.9 | 17.9 | x | 99.0 | 95.0* | 41.1*
Cc1nn(C)c(C(=O)Nc2ccc(Br)cc2F)c1Br | 0.4 | 87.7* | -28.1 | 28.1 | 1.1 | 104.0 | 110.4* | 12.2*
O=C(Nc1ccc(S(=O)(=O)N2C[C@@H]3C[C@@H](C2)c2cccc(=O)n2C3)cc1)c1ccc(F)cc1 | -3.0 | -1.2 | -16.7 | 16.7 | x | 100.0 | x | x
O=C(c1ccccn1)N1N=C2/C(=C/c3ccc(F)cc3)CCCC2C1c1ccc(F)cc1 (centres undefined) | 0.1 | 93.9* | -6.9 | 6.9 | -0.5 | 98.0 | 95.0* | 49.0*
O=C(/C=C/c1ccco1)NC(=S)Nc1cccc(-c2nc3ccccc3s2)c1 | -4.1 | 81.5* | -67.3 | 67.2 | 5.0 | 97.0 | 117.9* | 32.5*
SMILES | GAA850 FXN act | AHR act | SR-BI uptake up | SR-BI DiI inh | HIF act | ABCB6 inh 2 | AHR act confirm | PXR act counter
COc1ccc2nc(N/C(N)=N/C(=S)Nc3cccc(C)c3)nc(C)c2c1 | 1.7 | 11.2 | -61.2 | 61.2 | -3.4 | 102.0 | x | x
COc1cc(OC)nc(Nc2nc(C(N)c3ccccc3)cs2)n1 (centres undefined) | -3.1 | x | x | x | x | 99.0 | x | x
Cc1ccc(NC(C)C(=O)N/N=C/c2c[nH]c3ccccc23)cc1 (centres undefined) | -0.2 | 30.9 | 11.5 | -11.5 | -0.2 | 100.0 | x | x
O=C(NC(=S)NCCc1ccccc1)c1cccc(Cl)c1 | 1.1 | 124.3* | 12.8 | -12.8 | 0.7 | 98.0 | 138.8* | 18.8*
CC/C(=N\NC(=O)Nc1nonc1N)c1ccc(OC)c(OC)c1 | 1.1 | 9.5 | -2.0 | 2.0 | -0.3 | 99.0 | x | x
CC1=C(C(=O)OC(C)C)C(c2cccnc2)C2=C(CC(C)(C)CC2=O)N1 (centres undefined) | 0.6 | 0.0 | x | x | 1.6 | 110.0 | x | x
O=C(NNC(=S)Nc1cccc(Cl)c1)c1ccccc1OC(F)F | 1.9 | 85.2* | -13.3 | 13.3 | 0.0 | 88.0 | 126.3* | 27.4*
Cc1ccc(-c2nc3ccccc3o2)cc1NC(=S)NC(=O)/C=C/c1ccco1 | 3.4 | 33.6 | -45.8 | 45.8 | 5.0 | 88.0 | x | x
O=C(NCCCn1ccnc1)c1ccccc1Cl | 2.8 | 4.3 | 4.8 | -4.8 | 0.8 | 97.0 | x | x
Cc1cc(C)c2c(n1)SCC(=O)N2CC(=O)NCCC1=CCCCC1 | -0.9 | -1.8 | -5.9 | 5.9 | x | 102.0 | x | x
CN(C)Cc1c(-c2ccc(Cl)cc2)nc2ccc(Cl)cn12 | 1.6 | 133.1* | -16.7 | 16.7 | -0.2 | 103.0 | 109.4* | 11.9*
COc1cc(/C=N/Nc2nc3ccccc3[nH]2)cc(OC)c1O | -5.7 | 81.4* | -15.9 | 15.9 | 2.2 | 102.0 | 16.8 | 6.3
COC(=O)c1c(-c2ccccc2OC)sc2cc3c(cc12)OCO3 | 1.4 | 108.0* | -22.0 | 22.0 | x | 99.0 | 91.8* | 225.9*
COc1ccccc1OCc1nc(C#N)c(N2CC(C)CC(C)C2)o1 (centres undefined) | -0.8 | 91.2* | -43.7 | 43.7 | -0.4 | 100.0 | 86.5* | 86.4*
C[C@H](NC(=O)c1nc[nH]c1C(=O)N(C)Cc1ccccc1)c1ccccc1 | 1.9 | 6.3 | 21.7 | -21.7 | x | 93.0 | x | x
O=C(NC(=S)Nc1cccc(C(F)(F)F)c1)c1csnn1 | -0.4 | 5.5 | 7.5 | -7.5 | -0.2 | 98.0 | x | x
COc1ccc2c(c1)[nH]c1c(N3CCSCC3)ncnc12 | -1.1 | 40.6 | -25.1 | 25.1 | -0.5 | 91.0 | x | x
Cc1cc(=O)oc2cc(OCCc3ccccc3)ccc12 | -0.3 | 81.1* | -20.3 | 20.3 | 5.2 | 100.0 | 139.8* | 21.4*
COC(=O)c1ccc(C(=O)Nc2ccc3nc(-c4ccncc4)[nH]c3c2)cc1 | -1.6 | 5.6 | -22.2 | 22.2 | -30.2 | 99.0 | x | x
Cc1ccc(NC(=O)COC(=O)c2ccc3c(=O)n4c(nc3c2)CCC4)c(Br)c1 | 0.3 | -1.4 | 21.2 | -21.2 | x | 98.0 | x | x
CCOC(=O)N1CCN(C(c2ccc(Cl)cc2)c2sc3nc(C)nn3c2O)CC1 (centres undefined) | -0.1 | 1.6 | -7.8 | 7.8 | -0.1 | 86.0 | x | x
COC(=O)N/N=C/c1cc(N=Nc2ccccc2)ccc1O | 1.9 | 6.8 | -14.9 | 14.9 | -0.6 | 94.0 | x | x

Compound activity as filed in PubChem.
